Results as given in ChEMBL document CHEMBL3046238, “Synthesis and biological activity evaluation of 1,2,3-thiadiazole derivatives as potential elicitors with highly systemic acquired resistance” (2009).
Activity calls are given as the source filed them. The calls are words filed in the database; no cut-off is given here.

Legend:
Format in all cases: functional
[1] = system: Puccinia triticina; test: Antifungal activity against Puccinia triticina inoculated on 500 ug/mL compound pre-treated wheat plants with 3 to 5 leaves assessed as growth inhibition
In short: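 Healthy wheat plants at the 3-5 leaf stage were sprayed with compound (500 μg/mL) and then inoculated with spores. Inhibition percentage was calculated against the corresponding spore stack.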

[2] = system: Fusarium fujikuroi; test: Antifungal activity against Fusarium fujikuroi assessed as growth inhibition at 50 ug/mL measured after 2 days post dose; conditions: for inhibition of growth at 50 µg/mL: 48 h, read-out: GI
[3] = system: Colletotrichum gloeosporioides; test: Antifungal activity against Glomerella cingulata assessed as growth inhibition at 50 ug/mL measured after 2 days post dose; conditions: for inhibition of growth at 50 µg/mL: 48 h, read-out: GI
[4] = system: Fusarium oxysporum f. sp. vasinfectum; test: Antifungal activity against Fusarium oxysporum f. sp. vasinfectum assessed as growth inhibition at 50 ug/mL measured after 2 days post dose; conditions: for inhibition of growth at 50 µg/mL: 48 h, read-out: GI
[5] = system: Mycosphaerella arachidis; test: Antifungal activity against Mycosphaerella arachidis assessed as growth inhibition at 50 ug/mL measured after 2 days post dose; conditions: for inhibition of growth at 50 µg/mL: 48 h, read-out: GI
[6] = system: Ustilaginoidea virens; test: Antifungal activity against Villosiclava virens assessed as growth inhibition at 50 ug/mL measured after 2 days post dose; conditions: for inhibition of growth at 50 µg/mL: 48 h, read-out: GI
[7] = system: Cytospora mali; test: Antifungal activity against Valsa mali assessed as growth inhibition at 50 ug/mL measured after 2 days post dose; conditions: for inhibition of growth at 50 µg/mL: 48 h, read-out: GI
[8] = system: Alternaria mali; test: Antifungal activity against Alternaria mali assessed as growth inhibition at 50 ug/mL measured after 2 days post dose; conditions: for inhibition of growth at 50 µg/mL: 48 h, read-out: GI
[9] = system: Botrytis cinerea; test: Antifungal activity against Botryotinia fuckeliana assessed as growth inhibition at 50 ug/mL measured after 2 days post dose; conditions: for inhibition of growth at 50 µg/mL: 48 h, read-out: GI
[10] = system: Alternaria kikuchiana; test: Antifungal activity against Alternaria kikuchiana assessed as growth inhibition at 50 ug/mL measured after 2 days post dose; conditions: for inhibition of growth at 50 µg/mL: 48 h, read-out: GI
[11] = system: Colletotrichum lagenaria; test: Antifungal activity against Colletotrichum lagenaria assessed as growth inhibition at 50 ug/mL measured after 2 days post dose; conditions: 48 h, read-out: GI
[12] = system: Alternaria solani; test: Antifungal activity against Alternaria solani assessed as growth inhibition at 50 ug/mL measured after 2 days post dose; conditions: 48 h, read-out: GI
[13] = system: Tobacco mosaic virus; test: (§1) Induction of systemic acquired resistance against Tobacco mosaic virus (TMV) in tobacco plants exposed to 500 ug/mL compound through leaf spray followed by 7 days culture under green house conditions assessed as inhibition of viral growth in leaves infected with Tobacco mosaic virus (TMV) measured 72 hr post viral infection by half-leaf juice rubbing method; design: scale not given: the % may be the effect or the level left
In short: (§2)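 Tobacco plants received compound by leaf spray or by soil irrigation, with double-distilled water as CK. Newly grown leaves were then rub-inoculated with TMV (5.88×10-2 μg/mL), and plants were kept at 25 °C for 72 h. Lesions on inoculated leaves were counted. Inhibition = (CK−A)/CK×100 from mean lesion numbers versus control.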

[14] = system: Fusarium oxysporum; test: Antifungal activity against Fusarium oxysporum assessed as growth inhibition at 50 ug/mL measured after 2 days post dose; conditions: for inhibition of growth at 50 µg/mL: 48 h, read-out: GI
[15] = system: Sclerotinia sclerotiorum; test: Antifungal activity against Sclerotinia sclerotiorum assessed as growth inhibition at 50 ug/mL measured after 2 days post dose; conditions: for inhibition of growth at 50 µg/mL: 48 h, read-out: GI
[16] = system: Phomopsis asparagi; test: Antifungal activity against Phomopsis asparagi assessed as growth inhibition at 50 ug/mL measured after 2 days post dose; conditions: for inhibition of growth at 50 µg/mL: 48 h, read-out: GI
[17] = system: Fusarium graminearum; test: Antifungal activity against Fusarium graminearum assessed as growth inhibition at 50 ug/mL measured after 2 days post dose; conditions: for inhibition of growth at 50 µg/mL: 48 h, read-out: GI
In short: (§3)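 Compound stock at 500 μg/mL in DMF, diluted with sterile water in the dish and mixed into potato dextrose agar before setting. A 4 mm diameter fungal plug is placed on the plate and cultured at 24-26 °C. Colony diameter is measured after 2 days.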

[18] = system: Tobacco mosaic virus; test: as §1, with “50” for “500”; design: scale not given: the % may be the effect or the level left; in short: as §2
[19] = system: Phytophthora infestans; test: Antifungal activity against Phytophthora infestans assessed as growth inhibition at 50 ug/mL measured after 2 days post dose; in short: as §3
[20] = system: Rhizoctonia solani; test: Antifungal activity against Rhizoctonia solani assessed as growth inhibition at 50 ug/mL measured after 2 days post dose; conditions: 48 h, read-out: GI
[21] = system: Botryosphaeria berengeriana; test: Antifungal activity against Botryosphaeria berengeriana assessed as growth inhibition at 50 ug/mL measured after 2 days post dose
[22] = system: Ceratobasidium cereale; test: Antifungal activity against Ceratobasidium cereale assessed as growth inhibition at 50 ug/mL measured after 2 days post dose

Row | SMILES | growth inhibition (GI) [1] | inhibition of growth at 50 µg/mL [2] [%] | inhibition of growth at 50 µg/mL [3] [%] | inhibition of growth at 50 µg/mL [4] [%] | inhibition of growth at 50 µg/mL [5] [%] | growth inhibition (GI) [6] | inhibition of growth at 50 µg/mL [7] [%] | inhibition of growth at 50 µg/mL [8] [%] | growth inhibition (GI) [9] | inhibition of growth at 50 µg/mL [10] [%] | inhibition of growth at 50 µg/mL [11] [%] | inhibition of growth at 50 µg/mL [12] [%] | Activity [13] [%] | inhibition of growth at 50 µg/mL [14] [%] | inhibition of growth at 50 µg/mL [15] [%] | growth inhibition (GI) [16] | inhibition of growth at 50 µg/mL [17] [%] | inhibition of growth at 50 µg/mL [6] [%] | inhibition of growth at 50 µg/mL [9] [%] | inhibition of growth at 50 µg/mL [16] [%] | further results
1 | Cc1nnsc1C(=O)Nc1nc(-c2ccc([N+](=O)[O-])cc2)cs1 | inactive | 5.3 | 8 | 14.3 | 35.7 | inactive | 26.1 | 24.1 | inactive | 0 | 17.6 | 20 | 0 | 13.3 | 11.1 | inactive | 37.5 | – | – | – | –
2 | Cc1csc(NC(=O)c2snnc2C)n1 | inactive | 64.3 | – | – | 29.4 | inactive | – | 50 | inactive | 17.6 | 17.6 | 35.7 | 70 | 15 | – | inactive | 7.1 | – | – | – | growth inhibition (GI) [3]: inactive; growth inhibition (GI) [4]: inactive; growth inhibition (GI) [7]: inactive; Activity [18]: 81%; growth inhibition (GI) [15]: inactive
3 | CCc1sc(NC(=O)c2snnc2C)nc1-c1ccc(Cl)cc1Cl | 0% | 64.3 | 20.1 | 20 | 14.3 | – | 44.4 | 35 | – | 37.5 | 26.7 | 33.3 | 0 | 13.3 | 61.5 | – | 25 | 33.3 | 40 | 12.5 | –
4 | COc1ccc(-c2csc(NC(=O)c3snnc3C)n2)cc1 | 45% | 10.5 | 4 | 0 | 14.3 | inactive | 8.7 | 15.5 | inactive | – | 5.9 | 4 | 35 | 3.3 | 5.6 | inactive | 25 | – | – | – | growth inhibition (GI) [10]: inactive
5 | COc1ccc(-c2nnc(-c3snnc3C)o2)cc1 | 0% | 0 | 29.4 | 0 | 17.6 | – | 47.2 | 37.9 | – | – | – | 17.6 | 80 | 0 | 23.5 | – | 37.9 | 29.4 | 31 | – | growth inhibition (GI) [19]: inactive; inhibition of growth at 50 µg/mL [20]: 0%; inhibition of growth at 50 µg/mL ([21]; 48 h, read-out: GI): 33.3%; Activity [18]: 78%; inhibition of growth at 50 µg/mL ([22]; 48 h, read-out: GI): 31%
6 | Cc1nnsc1C(=O)Nc1nc(-c2ccc(Cl)cc2)cs1 | 0% | 64.3 | 68.4 | 40 | 29.4 | – | 88.9 | 15 | – | 0 | 13.3 | 0 | 40 | 46.7 | 61.5 | – | 18.8 | 11.1 | 12 | 37.5 | –
7 | Cc1nnsc1C(=O)Nc1nc(-c2ccccc2)cs1 | 0% | 64.3 | 15.8 | 40 | 14.3 | – | 22.2 | 10 | – | 37.5 | 6.7 | 15.8 | 70 | 13.3 | 47.3 | – | 18.8 | 55.6 | 8.3 | 6.3 | Activity [18]: 74%
8 | CCc1cnc(NC(=O)c2snnc2C)s1 | – | 0 | 36.8 | 5 | 35.7 | – | 61.1 | 25 | – | 43.8 | 26.7 | 21 | 30 | 53.3 | 3.3 | – | 50 | 50 | 0 | 31.3 | –
9 | CCCCCCc1cnc(NC(=O)c2snnc2C)s1 | – | 64.3 | – | – | 29.4 | inactive | 31 | – | – | 0 | 26.7 | 21 | 0 | – | 71.4 | inactive | 0 | – | 25 | – | growth inhibition (GI) [3]: inactive; growth inhibition (GI) [4]: inactive; growth inhibition (GI) [8]: inactive; growth inhibition (GI) [14]: inactive
10 | CCCc1sc(NC(=O)c2snnc2C)nc1-c1ccc(Cl)cc1Cl | 30% | 21.1 | 12 | 3.6 | 35.7 | inactive | 4.3 | 6.9 | inactive | – | 11.8 | 4 | 20 | 10 | 22.2 | inactive | 25 | – | – | – | growth inhibition (GI) [10]: inactive
11 | Cc1ccc(-c2nnc(-c3snnc3C)o2)cc1 | 11% | – | – | – | – | inactive | – | – | – | – | – | 18.4 | 0 | 0 | 56 | – | – | – | 2.1 | – | growth inhibition (GI) [2]: inactive; inhibition of growth at 50 µg/mL ([19]; 48 h, read-out: GI): 0%; growth inhibition (GI) [3]: inactive; growth inhibition (GI) [4]: inactive; growth inhibition (GI) [5]: inactive; growth inhibition (GI) [7]: inactive; growth inhibition (GI) [8]: inactive; inhibition of growth at 50 µg/mL [20]: 67.9%; growth inhibition (GI) [21]: inactive; growth inhibition (GI) [22]: inactive; growth inhibition (GI) [17]: inactive
